Data reported in ChEMBL document CHEMBL1149174, “Synthesis and structure-activity relationship of acrylamides as KCNQ2 potassium channel openers” (J Med Chem, 2004).

target: Potassium voltage-gated channel subfamily KQT member 2 (Mus musculus) (UniProt Q9Z351); assay: Ability to open cloned mKCNQ2 channel expressed in Xenopus laevis oocytes at 10 uM expressed as percent of compound-free control current at -40 mV; format: functional, cell-based; conditions: Oocyte
Summary of the method: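 Two-electrode voltage clamp of Xenopus laevis oocytes injected with ~50 nL mKCNQ2 cRNA, kept at 17 °C in ND96 (mM: NaCl 90, KCl 1.0, CaCl2 1.0, MgCl2 1.0, HEPES 5.0, pH 7.5) with 5% horse serum and penicillin/streptomycin. Holding potential -90 mV, 10 mV steps from -80 to +40 mV. Current at -40 mV with 10 μM compound taken as % of compound-free control; mean ± SEM of ≥5 oocytes.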

Potassium voltage-gated channel subfamily KQT member 2 (Mus musculus), sequence (Q9Z351 whole entry): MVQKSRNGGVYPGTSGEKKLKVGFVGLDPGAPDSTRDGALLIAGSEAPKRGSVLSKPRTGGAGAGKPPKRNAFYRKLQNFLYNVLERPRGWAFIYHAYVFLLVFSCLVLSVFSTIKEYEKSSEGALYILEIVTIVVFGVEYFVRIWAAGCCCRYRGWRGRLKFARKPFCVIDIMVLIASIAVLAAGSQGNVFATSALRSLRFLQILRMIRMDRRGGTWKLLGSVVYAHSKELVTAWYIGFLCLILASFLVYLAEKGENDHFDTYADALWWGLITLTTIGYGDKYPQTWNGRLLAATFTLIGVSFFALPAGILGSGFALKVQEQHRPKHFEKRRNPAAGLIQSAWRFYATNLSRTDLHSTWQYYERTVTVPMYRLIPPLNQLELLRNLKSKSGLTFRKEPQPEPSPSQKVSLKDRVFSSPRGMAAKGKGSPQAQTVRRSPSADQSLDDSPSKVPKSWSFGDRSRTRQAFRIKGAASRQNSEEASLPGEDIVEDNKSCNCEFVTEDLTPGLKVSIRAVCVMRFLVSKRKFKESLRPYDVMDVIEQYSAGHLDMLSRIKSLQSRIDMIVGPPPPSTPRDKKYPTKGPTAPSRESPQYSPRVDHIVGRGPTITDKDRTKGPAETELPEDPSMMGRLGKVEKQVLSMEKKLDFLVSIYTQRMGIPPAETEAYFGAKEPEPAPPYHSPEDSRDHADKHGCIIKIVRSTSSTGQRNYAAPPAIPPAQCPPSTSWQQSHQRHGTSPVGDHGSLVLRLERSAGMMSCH

Row | SMILES | KCNQ2 current at -40 mV as percent of compound-free control
1 | COc1ccc(/C=C/C(=O)N[C@@H](C)c2cccc(N3CCOCC3)c2)cc1 | 140%
2 | COc1ccccc1/C=C/C(=O)N[C@@H](C)c1cccc(N2CCOCC2)c1 | 99%
3 | C[C@H](NC(=O)/C=C/c1ccccc1F)c1cccc(N2CCN(C)CC2)c1 | 107%
4 | COc1ccc([C@H](C)NC(=O)/C=C/c2ccccc2)cc1N1CCOCC1 | 96%
5 | C[C@H](NC/C=C/c1ccccc1)c1cccc(N2CCOCC2)c1 | 98%
6 | C[C@H](NC(=O)/C=C/c1ccc(F)cc1)c1cccc(N2CCOCC2)c1 | 88%
7 | COc1cccc(/C=C/C(=O)N[C@@H](C)c2cccc(N3CCOCC3)c2)c1 | 132%
8 | CC1CN(c2cccc([C@H](C)NC(=O)/C=C/c3ccccc3F)c2)CC(C)O1 (stereo partly specified) | 135%
9 | O=C(/C=C/c1ccccc1)NCc1cccc(N2CCOCC2)c1 | 110%
10 | C[C@H](NC(=O)CCc1ccccc1)c1cccc(N2CCOCC2)c1 | 105%
11 | COc1ccc(N2CCOCC2)cc1[C@H](C)NC(=O)/C=C/c1ccccc1 | 98%
12 | C[C@H](NC(=O)/C=C/c1ccc(F)cc1)c1ccc(F)c(N2CCOCC2)c1 | 142%
13 | C[C@H](NC(=O)/C=C/c1ccccc1F)c1cccc(N2CCOCC2)c1 | 121%
14 | CC1CN(c2cccc([C@H](C)NC(=O)/C=C/c3ccc(F)cc3)c2)CC(C)O1 (stereo partly specified) | 133%
15 | CC1=C(C(=O)N[C@@H](C)c2cccc(N3CCOCC3)c2)Cc2ccccc21 | 101%
16 | C[C@@H](c1cccc(N2CCOCC2)c1)N(C)C(=O)/C=C/c1ccccc1 | 72%
17 | C[C@H](NC(=O)/C=C/c1ccc(F)cc1F)c1cccc(N2CCOCC2)c1 | 124%
18 | C[C@H](NC(=O)/C=C/c1cc(F)ccc1F)c1cccc(N2CCOCC2)c1 | 102%

Now from value to molecule:

Row | KCNQ2 current at -40 mV as percent of compound-free control | SMILES
19 | 127% | C[C@H](NC(=O)/C=C/c1cccc(F)c1)c1cccc(N2CCOCC2)c1
20 | 163% | C[C@H](NC(=O)/C=C/c1ccccc1)c1cccc(N2CCOCC2)c1
21 | 96% | C[C@@H](NC(=O)/C=C/c1ccccc1)c1cccc(N2CCOCC2)c1
22 | 138% | CC1CN(c2cccc([C@H](C)NC(=O)/C=C/c3ccccc3)c2)CC(C)O1 (stereo partly specified)
23 | 129% | C[C@H](NC(=O)/C=C/c1ccccc1)c1ccc(F)c(N2CCOCC2)c1
24 | 104% | C[C@H](NC(=O)/C=C/c1ccccc1)c1cccc(N2CC3CC2CO3)c1 (stereo partly specified)
25 | 110% | C[C@H](NC(=O)/C=C/c1ccccc1)c1cccc(N(C)C)c1
26 | 110% | C[C@H](NC(=O)/C=C/c1ccccc1)c1cccc(N2CCCOCC2)c1
